For one compound, EC50 results are on record in BindingDB's records for doi:10.1021/jm0009538 (Paris-Sud University, 2000).

This experiment has as its target 5-hydroxytryptamine receptor 4 (Homo sapiens, UniProt Q13639). In words: Concentration required to produce half-maximal response against 5-hydroxytryptamine receptor in the presence of 10 nM compound in isolated human atrial myocytes. The gist of the method: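 Whole-cell patch clamp on enzymatically dissociated human atrial myocytes, room temperature (19–25 °C); Cs-based internal, pCa 8.5; I_Ca at 0 mV every 8 s, peak minus current at end of 400-ms pulse.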

Chain of 5-hydroxytryptamine receptor 4 (Q13639 whole entry): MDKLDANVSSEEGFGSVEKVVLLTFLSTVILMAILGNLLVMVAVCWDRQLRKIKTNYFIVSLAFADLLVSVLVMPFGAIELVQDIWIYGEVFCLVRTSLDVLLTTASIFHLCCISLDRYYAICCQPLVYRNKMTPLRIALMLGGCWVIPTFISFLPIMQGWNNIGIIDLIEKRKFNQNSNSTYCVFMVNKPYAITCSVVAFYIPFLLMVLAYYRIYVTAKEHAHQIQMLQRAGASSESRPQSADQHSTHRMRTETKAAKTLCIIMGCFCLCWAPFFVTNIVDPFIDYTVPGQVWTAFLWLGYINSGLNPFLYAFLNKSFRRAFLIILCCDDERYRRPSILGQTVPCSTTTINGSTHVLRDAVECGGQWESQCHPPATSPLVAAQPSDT

Regarding `COc1cc(N)c(Cl)cc1C(=O)OCCN1CCN(c2ncccn2)CC1` [4-Amino-5-chloro-2-methoxy-benzoic acid 2-(4-pyrimidin-2-yl-piperazin-1-yl)-ethyl ester], the EC50 – broadly, the concentration giving half of the maximal effect – turned out to be 66 nM.
